Data published in PMC2893247 (Journal of natural products, 2008).
“Also recorded” adds a separate entry of the source. Blank lines part the entries; values can stand above or below the compound they belong to.

Tests used:
[1] = test system: HIF-1; experiment: PC-3 cell-based reporter assay for HIF-1 activity; design: species or system human
Method in brief: (§1)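 PC-3 or T47D cells in DMEM/F12 with 10% FCS were transiently transfected with the HIF-1 reporter pHRE3-TK-luc. HIF-1 was induced by hypoxia (1% O2) or 10 μM 1,10-phenanthroline with test compound present. % inhibition = (1 − treated/induced luminescence) × 100. IC50 from concentration-response data, one experiment in triplicate. Potency given as fold change in IC50 relative to a reference analogue.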

[2] = test system: HIF-1; experiment: T47D cell-based reporter assay for HIF-1 activity; design: species or system human
Method in brief: as §1

[3] = test system: pGL3-Control construct; experiment: Luciferase expression from control construct pGL3-Control in T47D cells; format: cell-based, human; conditions: for IC50: Homo sapiens, T47D, read-out: IC50 on luciferase expression from pGL3-control
Method in brief: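 T47D cells in DMEM/F12 with 10% FCS were transiently transfected with the constitutive pGL3-Control luciferase construct. Cells were treated with test compound and exposed to hypoxia (1% O2). Luciferase read-out as % inhibition = (1 − treated/induced light output) × 100. IC50 taken from concentration-response data, one experiment in triplicate.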

[4] = test system: NADH-ubiquinone oxidoreductase (complex I); experiment: Respiration of digitonin-permeabilized T47D cells, complex I substrates; format: cell-based, human; conditions: malate and pyruvate
[5] = test system: VEGF; experiment: ELISA assay for secreted VEGF protein in T47D cells; format: cell-based, human; conditions: 16 h; for effect on hypoxic induction of secreted VEGF protein: hypoxia (1% O2)
Method in brief: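 T47D cells plated at 356,000/well and incubated overnight at 37°C. Test compound added in serum-free DMEM/F12. After 30 min in air, treatment continued 16 h under 1% O2/5% CO2/94% N2 or with 10 μM 1,10-phenanthroline. Secreted VEGF in conditioned medium measured by ELISA and normalised to total lysate protein (BCA assay).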

[6] = test system: HIF-1α protein; experiment: Western blot for nuclear HIF-1α protein in T47D cells; format: cell-based, human; conditions: T47D nuclear extract; for effect on induction of HIF-1α protein by hypoxia: 4 h hypoxia (1% O2)
Method in brief: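 T47D cells plated at 10 × 10^6 per 100 mm dish for 16 h. Test compound given 30 min at 37°C, then 10 μM 1,10-phenanthroline or 1% O2 for 4 h. Nuclear extracts (60 μg protein) run on 8% SDS-PAGE and blotted to nitrocellulose. Probed with anti-HIF-1α monoclonal antibody (1:500, 1 h, RT), then HRP anti-mouse (1:30,000, 40 min), with chemiluminescent detection.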

[7] = test system: PC-3 cells; experiment: Cell proliferation/viability assay, PC-3; format: cell-based, human; conditions: normoxic or hypoxic conditions, data not shown
Method in brief: (§2)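 Cells kept in DMEM/F12 with 10% FCS and antibiotics at 37°C. Plated at 30,000 cells/well and left overnight, then given test compound in serum-free medium. After 30 min, incubated 48 h under normoxia (5% CO2/95% air) or hypoxia (1% O2/5% CO2/94% N2). Viability read by neutral red or by sulforhodamine B (TCA fix, 0.4% dye, Tris extraction, A490 minus A690). Reported as % inhibition versus control.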

[8] = test system: MDA-MB-231 cells; experiment: Cell proliferation/viability assay, MDA-MB-231; format: cell-based, human; conditions: normoxic or hypoxic conditions, data not shown
Method in brief: as §2

IC50 [3]: 23 µM
SMILES: COC(=O)[C@]12CCCC(C)(C)[C@@H]1CC[C@@]1(C)[C@@H]3CC=C(C(C)=O)[C@H](C=O)[C@@]3(C)C(=O)C[C@@H]12 [Compound 8, 24-methyl-12,24,25-trioxoscalar-16-en-22-oate]
reduction in potency of HIF-1 inhibition in comparison to 7 [1]: 11 to 15 fold
reduction in potency of HIF-1 inhibition in comparison to 7 [2]: 5 to 7 fold

SMILES: C=C(C)[C@H]1Cc2c(ccc3c2O[C@@H]2COc4cc(OC)c(OC)cc4[C@@H]2C3=O)O1 [rotenone, reference compound]
effect on complex I-mediated mitochondrial respiration [4]: inhibited

SMILES: C/C(=C\CCc1ccoc1)CC/C=C(\C)CCCC1=CC(=O)OC1 [Compound 6, furospongolide]
effect on increase in secreted VEGF protein level caused by 1,10-phenanthroline ([5]; 30 μM, 1,10-phenanthroline (10 μM)): did not affect
effect on hypoxic induction of secreted VEGF protein [5]: decreased hypoxic induction of secreted VEGF proteins in a concentration-dependent manner; also recorded: inhibits hypoxic induction of HIF-1 target VEGF protein
effect on hypoxic induction of secreted VEGF protein ([5]; listed as Furospongolide): blocked the induction
effect on induction of HIF-1α protein by 1,10-phenanthroline ([6]; 4 h 1,10-phenanthroline 10 μM): only weakly inhibited
effect on induction of HIF-1α protein by hypoxia [6]: blocked the induction of HIF-1α protein by hypoxia; also recorded: blocks the induction of nuclear HIF-1 α protein accumulation
effect on induction of HIF-1α protein by hypoxia ([6]; listed as Furospongolide): inhibiting the hypoxic induction of HIF-1α protein
effect on cell proliferation/viability [7]: Neither 6 nor the 6/6a mixture affected
effect on complex I-mediated mitochondrial respiration [4]: selectively inhibits mitochondrial complex I-mediated respiration; also recorded: disrupting complex I
selectivity towards HIF-1 inhibition relative to suppression of hypoxic T47D cell proliferation/viability [2]: more than 10 fold
effect on cell proliferation/viability [8]: Neither 6 nor the 6/6a mixture affected

IC50 [3]: 2.6 µM
SMILES: CC(=O)C1=CC[C@H]2[C@]3(C)CC[C@H]4C(C)(C)CCC[C@]4(CO)[C@H]3CC(=O)[C@]2(C)[C@H]1C=O [Compound 9, 22-hydroxy-24-methyl-12,24-dioxoscalar-16-en-25-al]

SMILES: CC(=O)C1=CC[C@H]2[C@]3(C)CC[C@H]4C(C)(C)CCC[C@]4(CO)[C@H]3C[C@H](O)[C@]2(C)[C@H]1C=O [Compound 7, 22-Hydroxy-24-methyl-12α-hydroxy-24-oxoscalar-16-en-25-al]
effect on luciferase expression from control construct pGL3-Control ([3]; Figure 1B, 1D): suppressed luciferase expression
